# HKDC1 inh – blocks human hexokinase HKDC1 activity. Q2TB90. recombinant HKDC1, G6PDH/diaphorase resazurin coupled fluorescence. inhibition, % at 20 µM. 340,000 compounds, 0.16% hits;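 active means inhibition above about 35% when tested at 20 µM, limit read from the data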;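 further: plate controls were DMSO wells with enzyme for no effect and DMSO wells lacking enzyme for full effect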
# Target sequence (Q2TB90 whole entry, looked up): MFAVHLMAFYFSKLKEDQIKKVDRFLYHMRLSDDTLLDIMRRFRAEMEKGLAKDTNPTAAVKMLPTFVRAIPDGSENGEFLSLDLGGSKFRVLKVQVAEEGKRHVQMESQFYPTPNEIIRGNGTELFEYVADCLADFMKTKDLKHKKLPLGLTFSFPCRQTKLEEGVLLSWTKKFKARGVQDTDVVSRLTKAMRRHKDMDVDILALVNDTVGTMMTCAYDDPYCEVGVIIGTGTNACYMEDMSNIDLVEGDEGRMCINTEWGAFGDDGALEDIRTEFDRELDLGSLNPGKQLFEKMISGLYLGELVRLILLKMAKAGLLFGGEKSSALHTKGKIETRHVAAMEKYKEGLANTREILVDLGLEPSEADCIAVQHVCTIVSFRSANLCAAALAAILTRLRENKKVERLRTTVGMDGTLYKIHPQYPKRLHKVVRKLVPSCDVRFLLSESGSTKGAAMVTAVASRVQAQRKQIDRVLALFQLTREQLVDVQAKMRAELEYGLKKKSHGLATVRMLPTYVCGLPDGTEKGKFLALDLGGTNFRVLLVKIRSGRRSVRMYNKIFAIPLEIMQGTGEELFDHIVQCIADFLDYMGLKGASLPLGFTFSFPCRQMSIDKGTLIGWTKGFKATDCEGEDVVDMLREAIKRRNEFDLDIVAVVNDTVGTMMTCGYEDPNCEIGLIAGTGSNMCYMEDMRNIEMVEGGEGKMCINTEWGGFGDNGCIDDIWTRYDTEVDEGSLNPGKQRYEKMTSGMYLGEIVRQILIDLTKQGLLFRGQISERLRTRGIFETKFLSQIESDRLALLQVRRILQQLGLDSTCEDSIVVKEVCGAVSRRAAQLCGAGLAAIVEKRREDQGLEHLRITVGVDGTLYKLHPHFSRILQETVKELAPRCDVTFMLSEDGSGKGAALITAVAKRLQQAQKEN
#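 Material – in-house recombinant HK5 (HKDC1) enzyme · Quantity – HKDC1 at 5 µg/mL · Buffer or medium – pH 8.0 Tris buffer with 10 mM MgCl2 · Reagent – glucose with 1 mM ATP · Dosing – single 20 µM dose · Times – reaction time 90 min, room temperature, protected from light · Technique – resorufin fluorescence at 613 nm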
# PfGluPho inh – PfG6PD (Plasmodium falciparum) enzyme inhibition | PfGluPho enzyme, NADPH resazurin-diaphorase fluorescence | inhibition, % at 20 µM | 350,000 compounds, 0.78% hits;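 active means inhibition reaching at least a set limit at 20 µM in the primary screen, cut at about 59% in these data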;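 further: 0% = DMSO wells with substrate and 100% = DMSO wells lacking glucose-6-phosphate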
# G6PDH counter – L. mesenteroides G6PDH inhibition counter-screen; Purified L. mesenteroides G6PDH, diaphorase/resazurin coupled fluorescence, 45 min; inhibition, % at 5 µM; 200,000 compounds, 0.12% hits; AID 1020; in the data active means inhibition above about 50%
# Diaphorase act – activates diaphorase or chemically reduces, flagging diaphorase assay artifacts. Diaphorase/resazurin coupled assay, resorufin fluorescence, 16 min; stronger effect = higher value; 1 = vehicle wells, 0 = NADH-free wells. activation factor at 20 µM. 190,000 compounds, 0.005% hits. AID 1229;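 active means diaphorase activity raised at least twofold by the compound at 20 µM; inactive means activation factor below 2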
#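 Material: bacterial diaphorase enzyme (C. kluyveri); amount: enzyme 0.07 U/mL final; reagent: NADH substrate 0.114 mM plus resazurin dye 0.1 mM, final; doses: single compound dose of 20 µM, 1% DMSO final; timing: 16 min enzyme reaction, ambient temperature; measured by: fluorescence of resorufin, 544 nm excitation, 590 nm emission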
# Diaph inh CS – counter-screen for diaphorase-based assays: diaphorase inhibitors and chemical oxidizers; diaphorase resazurin-to-resorufin fluorescence, NADH, 16 min; bacterial (C. kluyveri) enzyme, not human; inhibition, % at 20 µM; 190,000 compounds, 0.69% hits;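 active means primary screen inhibition at 20 µM above a set limit, cut at about 50% in these data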;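 further: plate controls were DMSO with full reaction for no effect and wells lacking NADH for full effect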
#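 controls = No-NADH positive control and DMSO neutral control | system = Clostridium kluyveri diaphorase enzyme | timing = reaction incubation of 16 min at room temperature | signal = resorufin fluorescence 544/590 nm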
# An asterisk follows results filed as active; . = not tested or not shown. Sampled rows, rich in hits. Any-hit rate of the full collection: about 1.3%.
SMILES,HKDC1 inh,PfGluPho inh,G6PDH counter,Diaphorase act,Diaph inh CS
Cc1cccc(-n2c(SCC(=O)N3CCCC3)nc3n[nH]c(C)c3c2=N)c1,2.1,2.8,9.3,0.3,67.7*
CC(Nc1cc(N2CCNCC2)ccc1[N+](=O)[O-])c1ccccc1 (centres undefined),-2.6,11.0,10.2,0.8,17.1
CCOC(=O)c1ccccc1NC(=O)c1ccc2nccnc2c1,-1.6,1.2,2.5,0.5,54.9*
Cc1cccnc1Nc1nc(-c2ccccn2)cs1,-3.0,11.5,53.4*,0.8,16.0
CN(C)CCN(Cc1cc2cc3c(cc2[nH]c1=O)OCCO3)C(=S)NCC1CCCO1 (centres undefined),-10.1,19.5,12.6,0.5,50.1*
O=C(O)c1cc(-c2ccc(O)cc2)on1,-4.8,10.5,15.0,0.3,74.9*
COc1ccc(/C=C/c2onc(C)c2S(=O)(=O)N2CCC(C(=O)N3CCCCCC3)CC2)cc1,-7.4,5.8,.,.,.
Cc1ccc(C(=O)OCC(=O)NC2CCCC(C)C2C)s1 (centres undefined),.,17.0,.,.,.
O=C(NCc1ccccc1)c1ccc2c(=O)n3c(nc2c1)CCCCC3,-4.8,2.9,.,.,.
CC(=O)NC1Sc2ccccc2N=C1c1ccccc1 (centres undefined),-6.4,62.8*,2.9,0.8,17.4
C[C@@H]1C=C(C(=O)N2CCN(C)CC2)O[C@H](OCc2ccc(CO)cc2)C1,-1.1,12.2,7.8,0.3,68.5*
c1cc2cn[nH]c2cc1NC1CCCCCC1,17.1,33.6,32.9,0.3,72.2*
CC(=O)C(Sc1nc(N(C)C)nc(N(C)C)n1)C(=O)Nc1ccccc1 (centres undefined),-11.7,3.3,-4.1,0.7,25.3
Cc1ccc(S(=O)(=O)N2C[C@H]3n4c(=O)ccc(=O)n4C[C@H](OC(=O)NCc4ccccc4)[C@@]3(O)C2)cc1,.,2.4,.,.,.
NC(=S)NNc1cccc2cccnc12,6.6,48.9,39.0,0.3,71.5*
COCCn1c(NC(=S)NC(=O)C2CC2)cc(=O)[nH]c1=O,1.4,12.5,-7.2,0.4,61.1*
O=c1cc(O)n(C2CCCCCC2)c(=O)[nH]1,-4.5,-11.8,.,.,.
CC(=O)/C(N=Nc1cc2c(c([N+](=O)[O-])c1C)C(C)(C)CC2(C)C)=C(\C)O,4.0,12.1,.,.,.
Cc1cc2c(N=O)c(NO)ccc2[nH]1,-2.8,69.7*,47.7,0.8,22.3
Oc1ccc(CN2CCCCC2)c2cccnc12,-6.0,17.1,50.4*,0.4,58.2*
Cn1nnc2c(N3CCCCC3)nccc21,3.6,10.5,-1.4,0.9,11.3
CC(=O)n1cc([C@@H]2C=C(C(=O)Nc3ccccc3)O[C@H](OCc3ccc(CO)cc3)C2)c2ccccc21,3.5,22.6,5.4,0.5,51.1*
COc1cc2c(C(=O)OCCN(C)C)c(CSc3ccccc3)n(C)c2cc1Br,-0.9,-2.0,-4.3,1.1,-10.7
O=C1c2ccccc2C(O)N1c1ccccc1 (centres undefined),-8.1,-15.7,.,.,.
COc1cccc(/C=N/NC(=O)CSCC(=O)Nc2ccccc2)c1O,-2.1,-29.8,-6.1,0.9,6.9
SMILES,HKDC1 inh,PfGluPho inh,G6PDH counter,Diaphorase act,Diaph inh CS
c1coc(-c2nc(-c3ccco3)c(-c3ccco3)nc2-c2ccco2)c1,68.3*,53.7,20.9,0.1,94.1*
Cc1ccc(C)c(-n2c(N)c(C(N)=O)sc2=S)c1,0.0,4.3,.,.,.
CCN1CCN(C(=S)c2ccc(Cl)cc2)CC1,-1.9,80.9*,2.1,0.8,18.2
Oc1ccccc1CNc1cccc2cccnc12,18.4,19.7,52.4*,0.3,65.6*
Cc1ccc(Nc2nc(-c3ccc(O)c(O)c3)cs2)nc1,-2.6,39.1,24.5,0.2,83.3*
OCc1ccc(O)c2ncccc12,-15.8,-13.0,52.6*,0.7,27.9
Cc1ccc(C)c(S(=O)(=O)Nc2ccc(C(N)=O)cc2)c1,-11.5,6.1,11.9,0.4,57.3*
COc1ccc(-n2c(=S)[nH]c3[nH]ncc3c2=O)cc1,0.3,49.5,.,.,.
Cc1ccc(O)c(N=Cc2cc(Cc3ccccc3)cc([N+](=O)[O-])c2O)c1,17.3,44.6,32.2,0.4,64.3*
Cc1ccc(C(=O)CSc2nc3cc(S(=O)(=O)N4CCOCC4)ccc3o2)cc1,-3.7,20.8,-2.4,0.7,31.0
CC(=O)Oc1ccc(N2C(=O)[C@@H]3[C@H](C2=O)[C@H]2c4ccccc4C=NN2[C@@H]3C(C)=O)cc1,-4.9,-4.0,.,.,.

# Source: PubChem
